In ChEMBL document CHEMBL4138126, “Synthesis, antiproliferative, anti-tubulin activity, and docking study of new 1,2,4-triazoles as potential combretastatin analogues” (Eur J Med Chem, 2017):

How the values were obtained:
[1] = test system: HepG2; experiment: Cytotoxicity in human HepG2 cells assessed as reduction in cell viability incubated for 48 hrs by MTT assay; format: functional, cell-based; conditions: HepG2, 48 h
Outline: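 HepG2 and HL60 (ATCC) grown in DMEM with 10% FBS, 2 mM L-glutamine, penicillin/streptomycin, amphotericin B at 37 °C, 5% CO2. Samples dissolved in DMSO, diluted thousandfold in assay. Cells seeded in serum-free medium, treated with serial concentrations 48 h; MTT 4 h, formazan dissolved in acidified isopropanol, A570. Triplicates averaged; viability relative to untreated/vehicle control.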

[2] = test system: CCRF-CEM; experiment: Growth inhibition of human CCRF-CEM cells assessed as cell growth at 10 uM after 48 hrs by sulforhodamine B assay; format: functional; conditions: read-out: Activity
Outline: (§1)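 NCI 60-cell-line panel screen (nine cancer types). Compounds added at single concentration 10^-5 M, cultures incubated 48 h; growth inhibition percentages reported.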

[3] = test system: HL-60(TB); experiment: Growth inhibition of human HL-60(TB) cells assessed as cell growth at 10 uM after 48 hrs by sulforhodamine B assay; format: functional; conditions: HL-60, 48 h, read-out: Activity
Outline: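 Screened by the NCI in its 60-cell-line panel covering nine cancer types, including leukemia. Compounds were added at a single concentration, and the cultures were incubated for 48 h. Results are reported as percent growth inhibition.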

[4] = test system: MOLT-4; experiment: Growth inhibition of human MOLT4 cells assessed as cell growth at 10 uM after 48 hrs by sulforhodamine B assay; format: functional; conditions: MOLT-4, 48 h, read-out: Activity; outline: as §1
[5] = test system: RPMI-8226; experiment: Growth inhibition of human RPMI8226 cells assessed as cell growth at 10 uM after 48 hrs by sulforhodamine B assay; format: functional; conditions: RPMI-8226, 48 h, read-out: Activity; outline: as §1
[6] = test system: SR; experiment: Growth inhibition of human SR cells assessed as cell growth at 10 uM after 48 hrs by sulforhodamine B assay; format: functional; conditions: read-out: Activity
Outline: (§2)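 NCI 60-cell-line panel from nine tumour types (leukaemia, lung, colon, CNS, melanoma, ovarian, renal, prostate, breast). Each compound was added at one single concentration, and cultures were incubated for 48 h. Results are reported as percent growth inhibition.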

[7] = test system: A549; experiment: Growth inhibition of human A549/ATCC cells assessed as cell growth at 10 uM after 48 hrs by sulforhodamine B assay; format: functional; conditions: A549, 48 h, read-out: Activity; outline: as §1
[8] = test system: EKVX; experiment: Growth inhibition of human EKVX cells assessed as cell growth at 10 uM after 48 hrs by sulforhodamine B assay; format: functional; conditions: read-out: Activity; outline: as §1
[9] = test system: HOP-62; experiment: Growth inhibition of human HOP62 cells assessed as cell growth at 10 uM after 48 hrs by sulforhodamine B assay; format: functional; conditions: HOP-62, 48 h, read-out: Activity; outline: as §1
[10] = test system: NCI-H23; experiment: Growth inhibition of human NCI-H23 cells assessed as cell growth at 10 uM after 48 hrs by sulforhodamine B assay; format: functional; conditions: NCI-H23, 48 h, read-out: Activity; outline: as §1
[11] = test system: NCI-H460; experiment: Growth inhibition of human NCI-H460 cells assessed as cell growth at 10 uM after 48 hrs by sulforhodamine B assay; format: functional; conditions: NCI-H460, 48 h, read-out: Activity; outline: as §1
[12] = test system: HCT-116; experiment: Growth inhibition of human HCT116 cells assessed as cell growth at 10 uM after 48 hrs by sulforhodamine B assay; format: functional; conditions: HCT-116, 48 h, read-out: Activity; outline: as §1
[13] = test system: HCT-15; experiment: Growth inhibition of human HCT15 cells assessed as cell growth at 10 uM after 48 hrs by sulforhodamine B assay; format: functional; conditions: HCT-15, 48 h, read-out: Activity; outline: as §1
[14] = test system: HT-29; experiment: Growth inhibition of human HT-29 cells assessed as cell growth at 10 uM after 48 hrs by sulforhodamine B assay; format: functional; conditions: HT-29, 48 h, read-out: Activity; outline: as §1
[15] = test system: SNB-19; experiment: Growth inhibition of human SNB19 cells assessed as cell growth at 10 uM after 48 hrs by sulforhodamine B assay; format: functional; conditions: SNB-19, 48 h, read-out: Activity; outline: as §2
[16] = test system: SNB-75; experiment: Growth inhibition of human SNB75 cells assessed as cell growth at 10 uM after 48 hrs by sulforhodamine B assay; format: functional; conditions: SNB-75, 48 h, read-out: Activity; outline: as §2
[17] = test system: Malme-3M; experiment: Growth inhibition of human MALME-3M cells assessed as cell growth at 10 uM after 48 hrs by sulforhodamine B assay; format: functional; conditions: read-out: Activity; outline: as §1
[18] = test system: MDA-MB-435; experiment: Growth inhibition of human MDA-MB-435 cells assessed as cell growth at 10 uM after 48 hrs by sulforhodamine B assay; format: functional; conditions: MDA-MB-435, 48 h, read-out: Activity; outline: as §1
[19] = test system: IGROV-1; experiment: Growth inhibition of human IGROV1 cells assessed as cell growth at 10 uM after 48 hrs by sulforhodamine B assay; format: functional; conditions: IGROV-1, 48 h, read-out: Activity; outline: as §1
[20] = test system: OVCAR-3; experiment: Growth inhibition of human OVCAR3 cells assessed as cell growth at 10 uM after 48 hrs by sulforhodamine B assay; format: functional; conditions: OVCAR-3, 48 h, read-out: Activity; outline: as §1
[21] = test system: OVCAR-5; experiment: Growth inhibition of human OVCAR5 cells assessed as cell growth at 10 uM after 48 hrs by sulforhodamine B assay; format: functional; conditions: OVCAR-5, 48 h, read-out: Activity; outline: as §1
[22] = test system: NCI/ADR-RES; experiment: Growth inhibition of human NCI-ADR-RES cells assessed as cell growth at 10 uM after 48 hrs by sulforhodamine B assay; format: functional; conditions: read-out: Activity; outline: as §1
[23] = test system: SK-OV-3; experiment: Growth inhibition of human SKOV3 cells assessed as cell growth at 10 uM after 48 hrs by sulforhodamine B assay; format: functional; conditions: SK-OV-3, 48 h, read-out: Activity; outline: as §1
[24] = test system: A498; experiment: Growth inhibition of human A498 cells assessed as cell growth at 10 uM after 48 hrs by sulforhodamine B assay; format: functional; conditions: A498, 48 h, read-out: Activity; outline: as §1
[25] = test system: ACHN; experiment: Growth inhibition of human ACHN cells assessed as cell growth at 10 uM after 48 hrs by sulforhodamine B assay; format: functional; conditions: read-out: Activity; outline: as §1
[26] = test system: RXF 393; experiment: Growth inhibition of human RXF393 cells assessed as cell growth at 10 uM after 48 hrs by sulforhodamine B assay; format: functional; conditions: RXF 393, 48 h, read-out: Activity; outline: as §1
[27] = test system: UO-31; experiment: Growth inhibition of human UO31 cells assessed as cell growth at 10 uM after 48 hrs by sulforhodamine B assay; format: functional; conditions: UO-31, 48 h, read-out: Activity; outline: as §2
[28] = test system: DU-145; experiment: Growth inhibition of human DU145 cells assessed as cell growth at 10 uM after 48 hrs by sulforhodamine B assay; format: functional; conditions: DU-145, 48 h, read-out: Activity; outline: as §1
[29] = test system: MDA-MB-231; experiment: Growth inhibition of human MDA-MB-231 cells assessed as cell growth at 10 uM after 48 hrs by sulforhodamine B assay; format: functional; conditions: MDA-MB-231, 48 h, read-out: Activity; outline: as §1
[30] = test system: Hs-578T; experiment: Growth inhibition of human Hs 578T cells assessed as cell growth at 10 uM after 48 hrs by sulforhodamine B assay; format: functional; conditions: read-out: Activity; outline: as §1
[31] = test system: BT-549; experiment: Growth inhibition of human BT549 cells assessed as cell growth at 10 uM after 48 hrs by sulforhodamine B assay; format: functional; conditions: BT-549, 48 h, read-out: Activity; outline: as §1
[32] = test system: MDA-MB-468; experiment: Growth inhibition of human MDA-MB-468 cells assessed as cell growth at 10 uM after 48 hrs by sulforhodamine B assay; format: functional; conditions: MDA-MB-468, 48 h, read-out: Activity; outline: as §1

Row | Structure (SMILES) | IC50 [1] [µM] | growth at 10 µM [2] [%] | growth at 10 µM [3] [%] | growth at 10 µM [4] [%] | growth at 10 µM [5] [%] | growth at 10 µM [6] [%] | growth at 10 µM [7] [%] | growth at 10 µM [8] [%] | growth at 10 µM [9] [%] | growth at 10 µM [10] [%] | growth at 10 µM [11] [%] | growth at 10 µM [12] [%] | growth at 10 µM [13] [%] | growth at 10 µM [14] [%] | growth at 10 µM [15] [%] | growth at 10 µM [16] [%] | growth at 10 µM [17] [%] | growth at 10 µM [18] [%] | growth at 10 µM [19] [%] | growth at 10 µM [20] [%] | also measured
1 | CCOc1ccc(-n2nc(C(=O)Nc3ccc(OC)c(O)c3)nc2-c2cc(OC)c(OC)c(OC)c2)cc1 | 13.7 | 89.5 | 94.3 | 74.9 | 67.7 | 68.5 | 94 | 95.7 | 99.3 | 86.1 | 97.6 | 96.7 | 97.2 | 99.2 | 91.8 | 71.2 | 114 | 95 | 95.2 | 97.8 | growth at 10 µM [21]: 102%; growth at 10 µM [22]: 86.4%; growth at 10 µM [23]: 112%; growth at 10 µM [24]: 111%; growth at 10 µM [25]: 91.5%; growth at 10 µM [26]: 112%; growth at 10 µM [27]: 56%; growth at 10 µM [28]: 98.5%; growth at 10 µM [29]: 65.8%; growth at 10 µM [30]: 86.8%; growth at 10 µM [31]: 103%; growth at 10 µM [32]: 101%
2 | COc1cccc(-n2nc(C(=O)Nc3ccccc3)nc2-c2cc(OC)c(OC)c(OC)c2)c1 | 6.53 | 105 | 121 | 105 | 108 | 93.9 | 92.4 | 91.2 | 83.8 | 111 | 107 | 91.3 | 88 | 79.9 | 102 | 55.5 | 95.9 | 90.4 | 93.1 | 99.9 | growth at 10 µM [21]: 89.5%; growth at 10 µM [22]: 93.1%; growth at 10 µM [23]: 102%; growth at 10 µM [24]: 100%; growth at 10 µM [25]: 93.8%; growth at 10 µM [26]: 97.9%; growth at 10 µM [27]: 61.6%; growth at 10 µM [28]: 104%; growth at 10 µM [29]: 104%; growth at 10 µM [30]: 99.7%; growth at 10 µM [31]: 87.4%; growth at 10 µM [32]: 84.5%
3 | CCOc1ccc(-n2nc(C(=O)NCc3ccccc3OC)nc2-c2cc(OC)c(OC)c(OC)c2)cc1 | 0.62 | 39.7 | 19.1 | 0.38 | 26.9 | 35.9 | 34.5 | 41.3 | 62.2 | 60.8 | 30.5 | 25.3 | 29 | 40.6 | 45.2 | 30 | 87.5 | 22.1 | 43.7 | 49.4 | growth at 10 µM [21]: 74.2%; growth at 10 µM [22]: 27.8%; growth at 10 µM [23]: 67.1%; growth at 10 µM [24]: 30%; growth at 10 µM [25]: 19.6%; growth at 10 µM [26]: 43.5%; growth at 10 µM [27]: -2.66%; growth at 10 µM [28]: 65.2%; growth at 10 µM [29]: 17.8%; growth at 10 µM [30]: 55.1%; growth at 10 µM [31]: 33.9%; growth at 10 µM [32]: 72.4%
4 | CCOc1ccc(-n2nc(C(=O)NCc3cc(F)cc(F)c3)nc2-c2cc(OC)c(OC)c(OC)c2)cc1 | 1.41 | 85.6 | 61.4 | 45.1 | 47 | 64 | 57 | 62.8 | 75.2 | 81.8 | 66.1 | 49.7 | 61 | 61.7 | 62.3 | 43.4 | 90.1 | 67 | 62.5 | 71.2 | growth at 10 µM [21]: 85%; growth at 10 µM [22]: 61.7%; growth at 10 µM [23]: 76%; growth at 10 µM [24]: 64.4%; growth at 10 µM [25]: 54.4%; growth at 10 µM [26]: 68.6%; growth at 10 µM [27]: 25.8%; growth at 10 µM [28]: 86.9%; growth at 10 µM [29]: 43.1%; growth at 10 µM [30]: 75.7%; growth at 10 µM [31]: 68.7%; growth at 10 µM [32]: 73.6%
